# Screening data (PubChem)
# ARNT-TACC3 inh: ARNT/TACC3 interaction disruption; Q9Y6A5; AID 623870; AlphaScreen His-ARNT PAS-B/GST-TACC3 binding, luminescence; TACC3 fragment carries E629A point mutation; inhibition, % at 9.99 µM; 0.66% of 390,000 active;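 active means mean inhibition of replicates at least 50% and at least half of replicates each reaching 50%; inconclusive means half or more replicates reach 50% but mean below 50%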
# AI-2 QS modul: modulators of Vibrio harveyi AI-2 quorum sensing system; Vibrio harveyi JMH597 AI-2 luminescence/OD600 ratio, 9 h; hits give low values; strain lacks LuxN and CqsS sensors; 0 = neutral-control median; activity change, % at 7.5 µM; 0.4% of 300,000 active; in the data active means activity change below about -75%, passing the limit was not always enough; inconclusive means no clear call, values can overlap the other calls;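 further: luminescence divided by OD600 gain over 9 h not by final OD600 alone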
# CAL PDZ FP-1: inhibitors of human CAL PDZ peptide binding; purified CAL PDZ, TMR-peptide fluorescence polarization, 1 h; inhibition, % at 24.9 µM; Q9HD26; 0.92% of 300,000 active;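 active means mean inhibition of at least 30% with at least half of replicates also reaching 30%; inconclusive means no clear call, values can overlap the other calls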
# CAL PDZ FP-2: human CAL PDZ-peptide interaction inhibition; Q9HD26; purified CAL PDZ, TMR-peptide fluorescence polarization, 1 h; inhibition, % at 20 µM; 0.02% of 330,000 active;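 active means highest replicate inhibition of at least 40%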
#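 System: purified tagged CAL PDZ domain construct (CerCALP). Schedule: 1 h incubation at room temperature before polarization reading. Medium: 25 mM sodium phosphate pH 7.4, 150 mM NaCl, TCEP, IgG, Thesit. Read-out: percent inhibition from loss of millipolarization. Measured by: FP readout, S and P plane fluorescence. Probe or stimulus: fluorescent TMR peptide probe.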
# Rce1 inhib: blocks yeast Ras-converting enzyme | Q03530 | yeast membranes, quenched prenylated peptide cleavage fluorescence | calls only | 0.27% of 290,000 active;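 active means fall in fluorescence gain of 50% or more versus controls, with final raw signal at or below 3038400; inconclusive means same 50% fall but final raw signal above 3038400; inactive means fall in fluorescence gain under 50%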
# Target sequence (Q03530 whole entry, looked up): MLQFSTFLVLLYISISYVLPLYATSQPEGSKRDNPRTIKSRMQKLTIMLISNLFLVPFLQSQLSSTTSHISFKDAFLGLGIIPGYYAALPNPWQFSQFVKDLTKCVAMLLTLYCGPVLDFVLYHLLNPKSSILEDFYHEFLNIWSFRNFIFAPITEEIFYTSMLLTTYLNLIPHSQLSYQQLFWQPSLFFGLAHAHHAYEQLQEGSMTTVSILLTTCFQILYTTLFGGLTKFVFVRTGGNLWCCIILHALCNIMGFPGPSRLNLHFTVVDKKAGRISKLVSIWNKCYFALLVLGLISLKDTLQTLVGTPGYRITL
# ARNT Alpha ctr: AlphaScreen artifact in ARNT/TACC3 counter-screen | shares compounds with ARNT-TACC3 inh | His-ARNT PASB-GST AlphaScreen artifact counter-screen, luminescence | AC50, µM (doses to about 68 µM) | 50% of 1,200 active;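 active means every separate test run was called active for a drop in luminescence, with AC50 within twice the top valid dose, actives reach about 71 µM in these data; inconclusive means the separate test runs disagree in their calls; inactive means all runs inactive, including signal change in the wrong direction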
# A number is an active result; i = inactive; ? = inconclusive; nt = no result shown. In the library only some 1.7% were active in any assay of this set; here they are far more common.
SMILES,ARNT-TACC3 inh,AI-2 QS modul,CAL PDZ FP-1,CAL PDZ FP-2,Rce1 inhib,ARNT Alpha ctr
CCOC(=O)C(NCc1ccccn1)(NC(=O)c1cccnc1)C(F)(F)F (centres undefined),65.7,i,i,i,i,i
C[C@H](CO)N1C[C@H](C)[C@H](CN(C)C(=O)NC2CCCCC2)Oc2ccc(NS(=O)(=O)c3cccs3)cc2CC1=O,59,nt,nt,nt,nt,i
O=C(N/N=C/c1cccc2nccnc12)c1ccccc1O,59,i,nt,i,i,30µM
Cc1ccc2nccc(C(=O)N3CCCC(Nc4ccc(C)c(C)c4)C3)c2c1 (centres undefined),i,i,i,i,i,nt
Oc1c(C(c2ccccc2Cl)N2CCCC2)ccc2cccnc12 (centres undefined),74,?,i,i,i,8.4µM
C#CCOCCOCCOCCNc1nc(N2CCN(C(=O)[C@H](CC(N)=O)n3cc([C@@H](N)CC(N)=O)nn3)CC2)nc(N2CCN(C(=O)[C@H](CC(N)=O)n3cc([C@@H](N)CC(N)=O)nn3)CC2)n1,45.8,nt,i,i,nt,i
CC(=O)NC1=NC(=O)/C(=C/c2cn(C(C)=O)nc2-c2ccccc2)S1,54,i,i,i,nt,i
Cc1[nH][nH]c(=O)c1C(c1ccc(-c2ccc(C(=O)O)cc2)o1)c1c(C)[nH][nH]c1=O,72.2,nt,i,nt,nt,i
O=S(=O)(c1cccc2cccnc12)N1CCN(Cc2ccc(OCCO)cc2)CC1,64,nt,nt,nt,nt,51µM
C/C(=N\NC(=O)c1cc(C)[nH]n1)c1ccc(-c2ccccc2)cc1,i,i,i,i,i,nt
C[C@@H]1CCCCO[C@@H](CN(C)C(=O)Nc2ccc3c(c2)OCO3)[C@@H](C)CN([C@@H](C)CO)C(=O)c2cc(N(C)C)ccc2O1,54,nt,nt,nt,nt,i
O=C(Nc1nnc(-c2cccs2)o1)c1ccc(S(=O)(=O)N2CCOCC2)cc1,44.8,i,i,i,nt,34µM
COc1cccc(C(=O)Nc2cc(C(=O)NCc3ccc(C)cc3)ccc2N2CCC3(CC2)CC(c2ccccc2)=NO3)c1,i,i,i,i,i,nt
Cc1ccc2cc(C3C(C#N)=C(N)Oc4c3ccc3cccnc43)c(=O)[nH]c2c1 (centres undefined),52,i,nt,i,i,52µM
COc1ccccc1N1CCN(Cc2ccc(O)c3ncccc23)CC1,70,i,nt,i,i,2.8µM
C#CCOCCOCCOCCNc1nc(N2CCN(C(=O)[C@H](CCCCN)n3cc([C@@H](N)CC(N)=O)nn3)CC2)nc(N2CCN(C(=O)[C@H](CCCCN)n3cc([C@@H](N)CC(N)=O)nn3)CC2)n1,59.8,nt,i,i,nt,i
CCCCCOc1ccc(NC(=O)CSc2cccc3cccnc23)cc1,58,i,i,i,i,63µM
O=C(N/N=C/c1ccc(-c2ccc([N+](=O)[O-])cc2)o1)C(O)c1ccccc1 (centres undefined),i,i,i,i,i,nt
O=C(Oc1c(CN2CCOCC2)cc(Cl)c2cccnc12)c1ccccc1Br,63,i,i,i,i,33µM
c1ccc(-c2nn[nH]n2)nc1,67,i,i,i,i,53µM
Oc1c(C(c2ccc(Cl)cc2)N2CCCC2)cc(Cl)c2cccnc12 (centres undefined),55,-121,i,i,i,6.5µM
CCn1c(COc2ccccc2C)nnc1SCC(=O)NCc1ccccc1,i,i,nt,i,i,nt
COc1ccccc1/C=C/C(=O)NCCC1=CCCCC1,nt,i,i,i,i,nt
CCC(C(=O)NC(C)c1ccccc1)C(=O)NC(C)c1ccccc1 (centres undefined),i,i,i,i,i,nt
Cc1ccc2c(c1)c1c(n2C)C(=O)CCC1,i,i,i,i,i,nt
SMILES,ARNT-TACC3 inh,AI-2 QS modul,CAL PDZ FP-1,CAL PDZ FP-2,Rce1 inhib,ARNT Alpha ctr
CS(=O)(=O)c1cccc(C(=O)Nc2nnc(C3=COCCO3)o2)c1,58.7,i,i,i,i,i
COc1ccc(-c2csc(=Nc3ccccc3)n2CCO)cc1,i,i,nt,i,i,nt
O=C(CNCc1cccc(Cl)c1)N1CCc2ccccc2C1,i,i,i,i,i,nt
C[C@H]1CN([C@@H](C)CO)C(=O)c2cccc(NS(C)(=O)=O)c2O[C@H]1CN(C)C(=O)Nc1ccc2c(c1)OCO2,i,nt,nt,nt,nt,nt
CCOC(=O)C1CCN(C(=O)c2cc(S(=O)(=O)N3CCCCCC3)ccc2OC)CC1,i,i,i,i,i,nt
C[C@@H]1CCCCO[C@H](CN(C)Cc2ccncc2)[C@H](C)CN([C@H](C)CO)C(=O)c2cc(NC(=O)C3CCCCC3)ccc2O1,62,nt,nt,nt,nt,i
CCN(CC)S(=O)(=O)c1cccc(NC(=O)c2ccc(Sc3nncn3C)c([N+](=O)[O-])c2)c1,i,i,i,i,i,nt
O=c1c(C=NCCCO)c(-c2ccccc2)[nH]n1-c1nc2ccccc2s1,i,i,nt,i,i,nt
CN(C)CCN(C(=O)c1ccc2c(c1)CCCC2)c1nc2cc3c(cc2s1)OCCO3,52,i,i,i,i,24µM
COc1ccc(NC(=O)COC(=O)C2CC(=O)N(Cc3ccc(C)cc3)C2)cc1 (centres undefined),i,i,i,i,i,nt
CC(=O)Nc1nnc(-c2ccco2)o1,i,i,i,i,i,nt
O=S(=O)(N[C@@H]1CC[C@H](CCn2cc(-c3ccccn3)nn2)O[C@H]1CO)c1cccc(Cl)c1,69,nt,nt,nt,nt,34µM
CC(NC(=O)C1CCN(S(=O)(=O)N2CCCCCC2)CC1)c1ccccc1 (centres undefined),i,i,i,i,i,nt
O=C(CSc1cccc2cccnc12)Nc1ccc(S(=O)(=O)N2CCOCC2)cc1,74,i,i,i,i,33µM
N#CC1=C(N)Oc2c(ccc3cccnc23)C1c1cccnc1 (centres undefined),55,i,i,i,i,41µM
CCOC(=O)CSc1cccc2cccnc12,57,i,i,i,i,9.3µM
COc1ccc(C2(C)NC(=O)N(CC(=O)Nc3ccc4c(c3)CCC4)C2=O)cc1OC (centres undefined),i,nt,nt,i,nt,nt
COc1cc2oc3ccccc3c(=O)c2cc1OC,i,i,i,i,i,nt
Cc1ccc(C2CCN(C(=S)Nc3cccc(C)c3)C2)cc1 (centres undefined),57.7,i,i,i,i,i
N#C[C@H]1[C@@H](c2ccc(-c3cccc(F)c3)cc2)[C@H](CO)N1C(=O)c1cccnc1,i,nt,nt,nt,nt,nt
C/C=C/c1ccc([C@H]2[C@@H](CNC(=O)CC)N(Cc3ccccn3)[C@H]2CO)cc1,47,nt,nt,nt,nt,i
O=C(Nc1nnc(C2=COCCO2)o1)c1cccc(Br)c1,nt,i,nt,i,i,nt
COc1ccc(Nc2cc3n(c(=O)n2)CCc2cc(OC)c(OC)cc2-3)cc1,63,i,nt,i,i,i
COCc1cc(CN2CCN(C)CC2)c(O)c2ncccc12,67,i,i,i,i,10µM
CN1/C(=N\O)c2cccc3cccc1c23,52,i,i,i,i,i
O=C(CN1CCCCCC1)Nc1ccccc1[N+](=O)[O-],51,nt,i,nt,nt,i
O=S(=O)(N[C@H]1CC[C@H](CCn2cc(-c3ccccn3)nn2)O[C@H]1CO)c1cccc(Cl)c1,63,nt,nt,nt,nt,55µM
CCOCC(=O)Nc1ccc(C)c(Cl)c1,i,i,i,i,i,nt
